Measurements taken from ChEMBL document CHEMBL3352407, “Griseorhodins D-F, neuroactive intermediates and end products of post-PKS tailoring modification in Griseorhodin biosynthesis” (J Nat Prod, 2014).
Activity calls are given as the source filed them.

Tests used:
[1] = target: Alpha-1A adrenergic receptor (Homo sapiens) (UniProt P35348); experiment: Displacement of [3H]prazosin from adrenergic alpha1A receptor (unknown origin) at 10 uM after 90 mins by microbeta counting analysis
In short: (§1)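 Primary radioligand displacement screen, run by PDSP/NIMH. Receptor panel includes muscarinic M1–M5. Activity threshold 10 μM. Targets with significant binding went on to secondary Ki assays.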

[2] = target: Muscarinic acetylcholine receptor M5 (Homo sapiens) (UniProt P08912); experiment: Binding affinity to human M5 receptor expressed in CHO cells at 10 uM after 90 mins by microbeta counting analysis; type: cell-based; in short: as §1
Muscarinic acetylcholine receptor M5 (Homo sapiens), sequence (P08912 whole entry): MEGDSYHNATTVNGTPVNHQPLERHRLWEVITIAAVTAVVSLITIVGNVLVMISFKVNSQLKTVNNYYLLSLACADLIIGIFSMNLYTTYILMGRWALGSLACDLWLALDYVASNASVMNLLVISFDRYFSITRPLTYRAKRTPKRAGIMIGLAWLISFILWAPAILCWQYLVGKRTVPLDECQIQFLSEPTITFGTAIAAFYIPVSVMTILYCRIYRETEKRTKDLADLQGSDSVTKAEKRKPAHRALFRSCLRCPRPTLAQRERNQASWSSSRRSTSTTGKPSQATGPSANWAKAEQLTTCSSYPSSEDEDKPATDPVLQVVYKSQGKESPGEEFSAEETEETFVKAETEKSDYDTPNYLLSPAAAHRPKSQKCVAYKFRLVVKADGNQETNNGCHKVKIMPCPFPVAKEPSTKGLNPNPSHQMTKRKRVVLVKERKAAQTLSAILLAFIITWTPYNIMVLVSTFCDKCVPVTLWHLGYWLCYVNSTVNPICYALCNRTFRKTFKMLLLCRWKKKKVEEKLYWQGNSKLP

[3] = target: Beta-1 adrenergic receptor (Homo sapiens) (UniProt P08588); experiment: Binding affinity to human adrenergic beta1 receptor expressed in CHO Flp-In cells at 10 uM after 90 mins by microbeta counting analysis; type: cell-based; in short: as §1
Beta-1 adrenergic receptor (Homo sapiens), sequence (P08588 whole entry, looked up): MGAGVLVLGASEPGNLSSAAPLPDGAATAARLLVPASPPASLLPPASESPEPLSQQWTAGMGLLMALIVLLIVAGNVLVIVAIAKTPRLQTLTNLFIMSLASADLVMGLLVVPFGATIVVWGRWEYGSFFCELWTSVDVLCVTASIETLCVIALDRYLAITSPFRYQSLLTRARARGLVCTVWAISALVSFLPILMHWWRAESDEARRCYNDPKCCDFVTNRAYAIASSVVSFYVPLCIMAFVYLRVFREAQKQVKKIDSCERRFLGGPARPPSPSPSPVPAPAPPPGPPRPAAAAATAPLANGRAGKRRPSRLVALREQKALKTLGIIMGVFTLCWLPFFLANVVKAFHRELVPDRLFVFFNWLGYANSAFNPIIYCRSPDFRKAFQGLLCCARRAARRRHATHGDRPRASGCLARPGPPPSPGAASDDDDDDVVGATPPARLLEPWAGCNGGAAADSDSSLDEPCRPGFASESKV

[4] = target: Muscarinic acetylcholine receptor M1 (Homo sapiens) (UniProt P11229); experiment: Binding affinity to human M1 receptor expressed in CHO cells at 10 uM after 90 mins by microbeta counting analysis; type: cell-based; in short: as §1
[5] = target: Sodium-dependent serotonin transporter (Homo sapiens) (UniProt P31645); experiment: Displacement of [3H]citalopram from SERT (unknown origin) expressed in HEK cells at 10 uM after 90 mins by microbeta counting analysis; type: cell-based; conditions: HEK293; in short: as §1
[6] = target: Beta-3 adrenergic receptor (Homo sapiens) (UniProt P13945); experiment: Binding affinity to human adrenergic beta3 receptor expressed in HEK Flp-In cells at 10 uM after 90 mins by microbeta counting analysis; type: cell-based; conditions: HEK293; in short: as §1
[7] = target: D(3) dopamine receptor (Rattus norvegicus) (UniProt P19020); experiment: Displacement of [3H]N-methylspiperone from rat dopamine D3 receptor expressed in HEKT cells at 10 uM after 90 mins by microbeta counting analysis; type: cell-based; in short: as §1
[8] = target: 5-hydroxytryptamine receptor 1B (Homo sapiens) (UniProt P28222); experiment: Displacement of [3H]5-CT from human serotonin 5-HT1B receptor expressed in HEK cells at 10 uM after 90 mins by microbeta counting analysis; type: cell-based; conditions: HEK293; in short: as §1
[9] = target: 5-hydroxytryptamine receptor 2B (Homo sapiens) (UniProt P41595); experiment: Displacement of [3H]LSD from human serotonin 5-HT2B receptor expressed in HEK cells at 10 uM after 90 mins by microbeta counting analysis; type: cell-based; conditions: HEK293; in short: as §1
[10] = target: Sodium-dependent dopamine transporter (Homo sapiens) (UniProt Q01959); experiment: Displacement of [3H]WIN35428 from human DAT expressed in HEK cells at 10 uM after 90 mins by microbeta counting analysis; type: cell-based; conditions: HEK293
[11] = target: 5-hydroxytryptamine receptor 1A (Homo sapiens) (UniProt P08908); experiment: Displacement of [3H]Way100635 from human serotonin 5-HT1A receptor expressed in CHO cells at 10 uM after 90 mins by microbeta counting analysis; type: cell-based; in short: as §1
5-hydroxytryptamine receptor 1A (Homo sapiens), sequence (P08908 whole entry): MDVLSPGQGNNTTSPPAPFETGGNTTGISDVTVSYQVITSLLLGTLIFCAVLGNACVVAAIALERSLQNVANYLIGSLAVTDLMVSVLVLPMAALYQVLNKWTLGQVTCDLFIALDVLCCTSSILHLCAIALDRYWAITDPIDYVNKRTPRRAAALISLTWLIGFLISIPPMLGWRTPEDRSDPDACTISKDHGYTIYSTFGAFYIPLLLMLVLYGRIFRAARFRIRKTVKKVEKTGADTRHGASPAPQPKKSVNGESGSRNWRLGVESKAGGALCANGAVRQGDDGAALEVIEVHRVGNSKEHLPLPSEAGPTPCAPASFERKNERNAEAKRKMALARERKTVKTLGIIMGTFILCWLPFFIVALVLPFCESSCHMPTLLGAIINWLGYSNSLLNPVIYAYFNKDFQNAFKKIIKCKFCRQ

[12] = target: D(4) dopamine receptor (Homo sapiens) (UniProt P21917); experiment: Displacement of [3H]N-methylspiperone from human dopamine D4 receptor at 10 uM after 90 mins by microbeta counting analysis; in short: as §1
[13] = target: 5-hydroxytryptamine receptor 6 (Homo sapiens) (UniProt P50406); experiment: Displacement of [3H]LSD from human serotonin 5-HT6 receptor expressed in HEK cells at 10 uM after 90 mins by microbeta counting analysis; type: cell-based; conditions: HEK293; in short: as §1
[14] = target: 5-hydroxytryptamine receptor 1D (Homo sapiens) (UniProt P28221); experiment: Displacement of [3H]5-CT from human serotonin 5-HT1D receptor expressed in HEKT cells at 10 uM after 90 mins by microbeta counting analysis; type: cell-based; in short: as §1
[15] = target: 5-hydroxytryptamine receptor 3A (Homo sapiens) (UniProt P46098); experiment: Displacement of [3H]GR65630 from human serotonin 5-HT3 receptor expressed in HEKT cells at 10 uM after 90 mins by microbeta counting analysis; type: cell-based; in short: as §1
Rattus norvegicus [16] = species on record: Rattus norvegicus; experiment: Displacement of [3H]DTG from rat sigma2 receptor at 10 uM after 90 mins by microbeta counting analysis; in short: as §1
DRG neuron = experiment: Increase in Ca2+ uptake in mouse DRG neurons at 20 ug/ml by Fura-2 dye-based fluorescence microscopy; type: functional
In short: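 Mouse DRG cells plated in medium with additives and loaded with the Ca2+ dye Fura-2 AM. Compound applied directly at 20 μg/mL. Read-out is the fraction of cells showing a rise in Ca2+ concentration.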

[17] = target: Sigma non-opioid intracellular receptor 1 (Rattus norvegicus) (UniProt Q9R0C9); experiment: Displacement of [3H]pentazocine from rat sigma1 receptor at 10 uM after 90 mins by microbeta counting analysis; in short: as §1
[18] = target: D(2) dopamine receptor (Homo sapiens) (UniProt P14416); experiment: Displacement of [3H]N-methylspiperone from human dopamine D2 receptor at 10 uM after 90 mins by microbeta counting analysis; in short: as §1
[19] = target: D(1B) dopamine receptor (Homo sapiens) (UniProt P21918); experiment: Displacement of [3H]SCH23390 from human dopamine D5 receptor expressed in HEKT cells at 10 uM after 90 mins by microbeta counting analysis; type: cell-based; in short: as §1
[20] = target: Delta-type opioid receptor (Homo sapiens) (UniProt P41143); experiment: Displacement of [3H]DADLE from delta opioid receptor (unknown origin) expressed in HEK cells at 10 uM after 90 mins by microbeta counting analysis; type: cell-based; conditions: HEK293; in short: as §1
Delta-type opioid receptor (Homo sapiens), sequence (P41143 whole entry): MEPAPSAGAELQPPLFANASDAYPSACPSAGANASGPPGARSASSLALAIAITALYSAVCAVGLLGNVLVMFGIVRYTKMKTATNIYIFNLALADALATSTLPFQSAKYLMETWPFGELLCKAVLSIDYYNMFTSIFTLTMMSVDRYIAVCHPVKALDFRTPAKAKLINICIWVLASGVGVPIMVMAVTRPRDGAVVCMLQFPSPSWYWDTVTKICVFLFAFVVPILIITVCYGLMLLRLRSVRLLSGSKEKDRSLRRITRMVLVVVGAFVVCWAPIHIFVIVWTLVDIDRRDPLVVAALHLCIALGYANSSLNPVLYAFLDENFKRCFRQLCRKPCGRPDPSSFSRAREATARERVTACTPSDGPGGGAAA

[21] = target: Alpha-1D adrenergic receptor (Homo sapiens) (UniProt P25100); experiment: Displacement of [3H]prazosin from adrenergic alpha1D receptor (unknown origin) at 10 uM after 90 mins by microbeta counting analysis; in short: as §1
[22] = target: Histamine H1 receptor (Homo sapiens) (UniProt P35367); experiment: Displacement of [3H]pyrilamine from human H1 histamine receptor expressed in HEK cells at 10 uM after 90 mins by microbeta counting analysis; type: cell-based; conditions: HEK293; in short: as §1
[23] = target: Histamine H3 receptor (Homo sapiens) (UniProt Q9Y5N1); experiment: Displacement of [3H]alpha-methylhistamine from human H3 histamine receptor expressed in HEK cells at 10 uM after 90 mins by microbeta counting analysis; type: cell-based; conditions: HEK293; in short: as §1
Histamine H3 receptor (Homo sapiens), sequence (Q9Y5N1 whole entry): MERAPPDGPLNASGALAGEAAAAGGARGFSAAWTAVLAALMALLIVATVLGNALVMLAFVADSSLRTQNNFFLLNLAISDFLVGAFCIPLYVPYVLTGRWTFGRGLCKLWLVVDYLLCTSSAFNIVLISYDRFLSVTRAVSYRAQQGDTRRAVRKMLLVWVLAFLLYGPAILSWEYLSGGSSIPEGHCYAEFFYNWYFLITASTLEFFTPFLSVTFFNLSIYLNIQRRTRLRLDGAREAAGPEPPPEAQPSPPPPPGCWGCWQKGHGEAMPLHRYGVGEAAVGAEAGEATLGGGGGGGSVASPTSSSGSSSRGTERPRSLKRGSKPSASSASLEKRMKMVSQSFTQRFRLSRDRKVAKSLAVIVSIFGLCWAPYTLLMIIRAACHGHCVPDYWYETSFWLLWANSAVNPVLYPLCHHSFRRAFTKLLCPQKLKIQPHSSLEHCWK

[24] = target: Voltage-gated L-type calcium channel (Rattus norvegicus, UniProt P22002+Q02485+P27732); experiment: Binding affinity to rat calcium channel at 10 uM after 90 mins by microbeta counting analysis; conditions: 1.5 h; in short: as §1
[25] = target: Muscarinic acetylcholine receptor M3 (Homo sapiens) (UniProt P20309); experiment: Binding affinity to human M3 receptor expressed in CHO Flp-In cells at 10 uM after 90 mins by microbeta counting analysis; type: cell-based; in short: as §1
Rattus norvegicus [26] = species on record: Rattus norvegicus; experiment: Binding affinity to rat GABAB receptor at 10 uM after 90 mins by microbeta counting analysis; in short: as §1
[27] = target: Alpha-2B adrenergic receptor (Homo sapiens) (UniProt P18089); experiment: Displacement of [3H]rauwolscine from adrenergic alpha2B receptor (unknown origin) expressed in HEKT cells at 10 uM after 90 mins by microbeta counting analysis; type: cell-based; in short: as §1
Alpha-2B adrenergic receptor (Homo sapiens), sequence (P18089 whole entry): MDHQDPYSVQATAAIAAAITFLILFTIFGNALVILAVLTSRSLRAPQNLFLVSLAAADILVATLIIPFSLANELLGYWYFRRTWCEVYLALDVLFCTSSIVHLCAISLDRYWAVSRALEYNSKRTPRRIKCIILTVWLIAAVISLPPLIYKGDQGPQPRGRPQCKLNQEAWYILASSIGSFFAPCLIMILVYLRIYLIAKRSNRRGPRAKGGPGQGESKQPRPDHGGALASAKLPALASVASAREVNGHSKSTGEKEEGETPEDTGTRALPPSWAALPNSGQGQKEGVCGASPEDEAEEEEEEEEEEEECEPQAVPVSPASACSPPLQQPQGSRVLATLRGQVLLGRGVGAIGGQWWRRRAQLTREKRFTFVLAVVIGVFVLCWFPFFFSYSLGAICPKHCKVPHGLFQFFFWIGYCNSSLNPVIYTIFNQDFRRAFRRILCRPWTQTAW

[28] = target: GABA-A receptor; anion channel (Homo sapiens) (UniProt P14867+P47870+P18507+P28472+P48169+Q99928+Q9UN88+P34903+O00591+O14764+Q8N1C3+P18505+P78334+P47869+P31644+Q16445); experiment: Displacement of [3H]Muscimol from rat GABAA receptor at 10 uM after 90 mins by microbeta counting analysis; type: protein-complex assay; conditions: target entry is the homologue from another species; in short: as §1
[29] = target: Alpha-2A adrenergic receptor (Homo sapiens) (UniProt P08913); experiment: Displacement of [3H]rauwolscine from adrenergic alpha2A receptor (unknown origin) expressed in MDCK cells at 10 uM after 90 mins by microbeta counting analysis; type: cell-based; in short: as §1
[30] = target: Mu-type opioid receptor (Homo sapiens) (UniProt P35372); experiment: Displacement of [3H]DAMGO from mu opioid receptor (unknown origin) expressed in HEK cells at 10 uM after 90 mins by microbeta counting analysis; type: cell-based; conditions: HEK293; in short: as §1
Mu-type opioid receptor (Homo sapiens), sequence (P35372 whole entry): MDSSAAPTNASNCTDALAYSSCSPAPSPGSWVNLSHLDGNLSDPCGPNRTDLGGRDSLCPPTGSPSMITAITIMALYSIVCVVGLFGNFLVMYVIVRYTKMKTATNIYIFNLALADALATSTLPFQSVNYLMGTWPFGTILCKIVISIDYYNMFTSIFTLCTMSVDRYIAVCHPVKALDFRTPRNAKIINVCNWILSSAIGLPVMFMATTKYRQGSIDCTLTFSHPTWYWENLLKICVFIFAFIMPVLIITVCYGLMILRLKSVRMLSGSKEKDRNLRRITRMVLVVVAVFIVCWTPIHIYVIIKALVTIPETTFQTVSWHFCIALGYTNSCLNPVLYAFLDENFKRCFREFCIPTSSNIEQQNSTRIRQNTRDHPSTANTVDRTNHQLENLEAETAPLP

[31] = target: Sodium-dependent noradrenaline transporter (Homo sapiens) (UniProt P23975); experiment: Displacement of [3H]nisoxetine from NET (unknown origin) expressed in HEK cells at 10 uM after 90 mins by microbeta counting analysis; type: cell-based; conditions: HEK293; in short: as §1
[32] = target: Muscarinic acetylcholine receptor M4 (Homo sapiens) (UniProt P08173); experiment: Binding affinity to human M4 receptor expressed in CHO cells at 10 uM after 90 mins by microbeta counting analysis; type: cell-based; in short: as §1
[33] = target: Histamine H4 receptor (Homo sapiens) (UniProt Q9H3N8); experiment: Displacement of [3H]histamine from human H4 histamine receptor expressed in HEK cells at 10 uM after 90 mins by microbeta counting analysis; type: cell-based; conditions: HEK293; in short: as §1
Histamine H4 receptor (Homo sapiens), sequence (Q9H3N8 whole entry): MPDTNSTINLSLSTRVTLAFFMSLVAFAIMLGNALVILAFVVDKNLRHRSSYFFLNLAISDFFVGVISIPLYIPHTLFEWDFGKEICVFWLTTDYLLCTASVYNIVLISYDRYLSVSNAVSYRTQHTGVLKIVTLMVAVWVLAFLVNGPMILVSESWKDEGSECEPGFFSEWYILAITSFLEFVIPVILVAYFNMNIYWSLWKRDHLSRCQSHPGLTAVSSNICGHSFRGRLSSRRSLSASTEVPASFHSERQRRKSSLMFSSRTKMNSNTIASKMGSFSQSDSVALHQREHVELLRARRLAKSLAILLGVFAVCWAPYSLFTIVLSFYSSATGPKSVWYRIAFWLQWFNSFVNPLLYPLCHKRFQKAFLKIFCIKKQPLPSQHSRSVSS

[34] = target: 5-hydroxytryptamine receptor 7 (Homo sapiens) (UniProt P34969); experiment: Displacement of [3H]LSD from human serotonin 5-HT7 receptor expressed in HEK cells at 10 uM after 90 mins by microbeta counting analysis; type: cell-based; conditions: HEK293; in short: as §1
[35] = target: D(1A) dopamine receptor (Homo sapiens) (UniProt P21728); experiment: Displacement of [3H]SCH23390 from human dopamine D1 receptor expressed in HEKT cells at 10 uM after 90 mins by microbeta counting analysis; type: cell-based; in short: as §1
[36] = target: Histamine H2 receptor (Homo sapiens) (UniProt P25021); experiment: Binding affinity to human H2 histamine receptor expressed in HEK cells at 10 uM after 90 mins by microbeta counting analysis; type: cell-based; conditions: HEK293; in short: as §1
[37] = target: Alpha-2C adrenergic receptor (Homo sapiens) (UniProt P18825); experiment: Displacement of [3H]rauwolscine from adrenergic alpha2C receptor (unknown origin) expressed in MDCK cells at 10 uM after 90 mins by microbeta counting analysis; type: cell-based; in short: as §1
[38] = target: Kappa-type opioid receptor (Homo sapiens) (UniProt P41145); experiment: Displacement of [3H]U69593 from kappa opioid receptor (unknown origin) expressed in HEK cells at 10 uM after 90 mins by microbeta counting analysis; type: cell-based; conditions: HEK293; in short: as §1
Kappa-type opioid receptor (Homo sapiens), sequence (P41145 whole entry): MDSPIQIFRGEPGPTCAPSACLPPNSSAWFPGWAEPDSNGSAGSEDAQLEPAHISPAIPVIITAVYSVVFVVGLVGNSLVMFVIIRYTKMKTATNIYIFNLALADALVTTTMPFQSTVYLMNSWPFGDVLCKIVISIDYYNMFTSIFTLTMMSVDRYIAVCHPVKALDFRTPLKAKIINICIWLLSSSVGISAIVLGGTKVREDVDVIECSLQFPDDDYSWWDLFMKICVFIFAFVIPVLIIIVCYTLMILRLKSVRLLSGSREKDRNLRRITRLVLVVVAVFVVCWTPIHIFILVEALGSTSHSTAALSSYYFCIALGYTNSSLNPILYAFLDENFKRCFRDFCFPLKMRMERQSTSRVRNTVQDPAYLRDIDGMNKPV

[39] = target: 5-hydroxytryptamine receptor 1E (Homo sapiens) (UniProt P28566); experiment: Displacement of [3H]5-HT from human serotonin 5-HT1E receptor expressed in HEK cells at 10 uM after 90 mins by microbeta counting analysis; type: cell-based; conditions: HEK293; in short: as §1
[40] = target: 5-hydroxytryptamine receptor 2A (Homo sapiens) (UniProt P28223); experiment: Displacement of [3H]ketanserin from human serotonin 5-HT2A receptor expressed in HEKT cells at 10 uM after 90 mins by microbeta counting analysis; type: cell-based; in short: as §1
[41] = target: 5-hydroxytryptamine receptor 5A (Homo sapiens) (UniProt P47898); experiment: Displacement of [3H]LSD from human serotonin 5-HT5A receptor expressed in Flp-In CHO cells at 10 uM after 90 mins by microbeta counting analysis; type: cell-based; in short: as §1
[42] = target: Alpha-1B adrenergic receptor (Homo sapiens) (UniProt P35368); experiment: Displacement of [3H]prazosin from adrenergic alpha1B receptor (unknown origin) expressed in HEKT cells at 10 uM after 90 mins by microbeta counting analysis; type: cell-based; in short: as §1
Alpha-1B adrenergic receptor (Homo sapiens), sequence (P35368 whole entry): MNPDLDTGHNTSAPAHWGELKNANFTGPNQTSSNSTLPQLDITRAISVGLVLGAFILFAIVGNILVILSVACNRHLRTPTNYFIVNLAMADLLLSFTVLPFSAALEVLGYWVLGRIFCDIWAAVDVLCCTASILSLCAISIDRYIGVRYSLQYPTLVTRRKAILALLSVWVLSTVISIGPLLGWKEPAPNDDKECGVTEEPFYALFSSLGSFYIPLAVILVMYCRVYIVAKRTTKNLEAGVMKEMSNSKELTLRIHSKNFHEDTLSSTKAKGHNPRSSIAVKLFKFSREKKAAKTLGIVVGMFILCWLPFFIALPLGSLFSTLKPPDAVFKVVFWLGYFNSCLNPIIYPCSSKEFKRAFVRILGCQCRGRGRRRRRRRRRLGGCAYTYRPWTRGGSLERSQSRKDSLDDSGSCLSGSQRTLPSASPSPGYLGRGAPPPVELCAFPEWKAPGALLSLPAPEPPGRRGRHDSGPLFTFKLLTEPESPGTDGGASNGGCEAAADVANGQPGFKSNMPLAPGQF

[43] = target: 5-hydroxytryptamine receptor 2C (Homo sapiens) (UniProt P28335); experiment: Displacement of [3H]Mesulergine from human serotonin 5-HT2C receptor expressed in Flp-IN HEK cells at 10 uM after 90 mins by microbeta counting analysis; type: cell-based; conditions: HEK293; in short: as §1
5-hydroxytryptamine receptor 2C (Homo sapiens), sequence (P28335 whole entry): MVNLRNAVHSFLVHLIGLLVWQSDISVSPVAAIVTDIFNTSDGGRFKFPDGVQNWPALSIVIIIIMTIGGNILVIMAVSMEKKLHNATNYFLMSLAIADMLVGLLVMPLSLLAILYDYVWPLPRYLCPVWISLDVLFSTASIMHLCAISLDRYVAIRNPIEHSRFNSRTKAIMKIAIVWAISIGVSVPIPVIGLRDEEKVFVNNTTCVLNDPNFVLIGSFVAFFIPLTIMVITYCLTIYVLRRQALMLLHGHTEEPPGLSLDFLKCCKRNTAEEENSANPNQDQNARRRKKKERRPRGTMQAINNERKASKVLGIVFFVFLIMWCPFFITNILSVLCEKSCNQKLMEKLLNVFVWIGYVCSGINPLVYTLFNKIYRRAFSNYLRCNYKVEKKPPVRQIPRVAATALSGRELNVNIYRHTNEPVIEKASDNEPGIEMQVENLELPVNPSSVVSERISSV

[44] = target: Beta-2 adrenergic receptor (Homo sapiens) (UniProt P07550); experiment: Displacement of [3H]CGP12177 from human adrenergic beta2 receptor expressed in HEK Flp-In cells at 10 uM after 90 mins by microbeta counting analysis; type: cell-based; conditions: HEK293; in short: as §1
[45] = target: Muscarinic acetylcholine receptor M2 (Homo sapiens) (UniProt P08172); experiment: Binding affinity to human M2 receptor expressed in CHO cells at 10 uM after 90 mins by microbeta counting analysis; type: cell-based; in short: as §1
[46] = target: 5-hydroxytryptamine receptor 4 (Homo sapiens) (UniProt Q13639); experiment: Displacement of [3H]GR113808 from human serotonin 5-HT4 receptor at 10 uM after 90 mins by microbeta counting analysis; in short: as §1

SMILES: COC(=O)CCc1cc2cc(C)oc(=O)c2c(O)c1O
- Activity [1]: inactive
- Activity [2]: inactive
- Activity [3]: inactive
- Activity [4]: inactive
- Activity [5]: inactive
- Activity [6]: inactive
- Activity [7]: inactive
- Activity [8]: inactive
- Activity [9]: inactive
- Activity [10]: inactive
- Activity [11]: inactive
- Activity [12]: inactive
- Activity [13]: inactive
- Activity [14]: inactive
- Activity [15]: inactive
- Activity (Rattus norvegicus [16]): inactive
- Activity (DRG neuron): Active
- Activity [17]: inactive
- Activity [18]: inactive
- Activity [19]: inactive
- Activity [20]: inactive
- Activity [21]: inactive
- Activity [22]: inactive
- Activity [23]: inactive
- Activity [24]: Not Active
- Activity [25]: inactive
- Activity (Rattus norvegicus [26]): inactive
- Activity [27]: inactive
- Activity [28]: inactive
- Activity [29]: inactive
- Activity [30]: inactive
- Activity [31]: inactive
- Activity [32]: inactive
- Activity [33]: inactive
- Activity [34]: inactive
- Activity [35]: inactive
- Activity [36]: inactive
- Activity [37]: inactive
- Activity [38]: inactive
- Activity [39]: inactive
- Activity [40]: inactive
- Activity [41]: inactive
- Activity [42]: inactive
- Activity [43]: inactive
- Activity [44]: inactive
- Activity [45]: inactive
- Activity [46]: inactive

SMILES: Cc1cc2cc(CCC(=O)O)c(O)c(O)c2c(=O)o1
- Activity (DRG neuron): Active
